The source made the active and inactive calls. No cut-off for these calls is given here.
How the values were obtained:
Glucagon receptor [1] = target: T1, Glucagon receptor (Homo sapiens, UniProt P47871); assay: Displacement of [125I]-glucagon from human glucagon receptor expressed in CHO cells after 4 to 12 hrs by scintillation proximity assay; format: cell-based
How it was run: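 Scintillation proximity assay on membranes from CHO cells expressing hGCGR, measuring inhibition of ¹²⁵I-labelled glucagon binding. IC50 reported as the average rounded to two significant figures, with standard error of the mean when more than one measurement was made.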

Glucagon receptor [2] = target: T1, Glucagon receptor; assay: Antagonist activity at human glucagon receptor expressed in CHO cells assessed as inhibition of forskolin/glucagon-induced cAMP production preincubated for 30 mins before glucagon challenge measured after 30 mins using [125I]-cAMP by liquid scintillation counting; format: functional, cell-based
How it was run: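 Glucagon-induced cAMP production measured in CHO cells transfected with hGCGR. IC50 reported as the average rounded to two significant figures, with SEM when measured more than once.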

[3] = Plasma clearance in rat at 1 mg/kg, iv and 2 mg/kg, po; format: ADME, organism-based
How it was run: (§1)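 Rat PK with dosing at 1 mg/kg IV and 2 mg/kg PO, vehicle DMSO/water/PEG400 15:35:55. Parameters were plasma clearance, Vd, t1/2, dose-normalised PO AUC and Cmax, and %F.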

[4] = Volume of distribution in rat at 1 mg/kg, iv and 2 mg/kg, po; format: ADME, organism-based; details: in vivo; how it was run: as §1
[5] = Half life in rat at 1 mg/kg, iv and 2 mg/kg, po; format: ADME, organism-based; details: in vivo; how it was run: as §1
Rattus norvegicus [6] = assay: Dose normalised AUC in rat at 2 mg/kg, po; format: ADME, organism-based; parameters: dose 2 mg/kg, route oral; details: in vivo; how it was run: as §1
Rattus norvegicus [7] = assay: Dose normalised Cmax in rat at 1 mg/kg, iv and 2 mg/kg, po; format: ADME, organism-based; details: in vivo; how it was run: as §1
[8] = Oral bioavailability in rat at 2 mg/kg; format: ADME, organism-based; details: in vivo; how it was run: as §1
[9] = Plasma clearance in dog at 0.5 mg/kg, iv and 2 mg/kg, po; format: ADME, organism-based, Canis lupus familiaris
[10] = Volume of distribution in dog at 0.5 mg/kg, iv and 2 mg/kg, po; format: ADME, organism-based, Canis lupus familiaris; details: in vivo
[11] = Half life in dog at 0.5 mg/kg, iv and 2 mg/kg, po; format: ADME, organism-based, Canis lupus familiaris; details: in vivo
Canis familiaris [12] = assay: Dose normalised AUC in dog at 2 mg/kg, po; format: ADME, organism-based, Canis lupus familiaris; parameters: dose 2 mg/kg, route oral; details: in vivo
Canis familiaris [13] = assay: Dose normalised Cmax in dog at 0.5 mg/kg, iv and 2 mg/kg, po; format: ADME, organism-based, Canis lupus familiaris; details: in vivo
[14] = Oral bioavailability in dog at 2 mg/kg; format: ADME, organism-based, Canis lupus familiaris; details: in vivo
[15] = target: Glucagon-like peptide 1 receptor (Homo sapiens, UniProt P43220); assay: Antagonist activity at human GLP1 receptor assessed as inhibition of cAMP production; format: functional
[16] = target: T2, Gastric inhibitory polypeptide receptor (Homo sapiens, UniProt P48546); assay: Antagonist activity at human GIP receptor assessed as inhibition of cAMP production; format: functional
T2 sequence (P48546 whole entry): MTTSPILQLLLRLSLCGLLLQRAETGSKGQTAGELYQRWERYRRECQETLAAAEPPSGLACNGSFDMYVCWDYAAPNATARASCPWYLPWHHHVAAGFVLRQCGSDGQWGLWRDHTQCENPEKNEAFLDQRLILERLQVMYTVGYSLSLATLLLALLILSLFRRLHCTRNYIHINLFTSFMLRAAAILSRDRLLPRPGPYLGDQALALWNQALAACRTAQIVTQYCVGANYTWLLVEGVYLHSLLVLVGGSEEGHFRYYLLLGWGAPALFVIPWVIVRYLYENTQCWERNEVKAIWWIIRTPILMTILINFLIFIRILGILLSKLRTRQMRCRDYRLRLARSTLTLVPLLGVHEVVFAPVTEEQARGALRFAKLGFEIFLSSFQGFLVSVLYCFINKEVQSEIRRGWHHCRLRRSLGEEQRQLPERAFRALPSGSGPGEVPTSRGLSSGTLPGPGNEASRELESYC

Cytochrome P450 3A4 = Cytochrome P450 3A4 (Homo sapiens, UniProt P08684); assay: Inhibition of CYP3A4; format: ADME
Cytochrome P450 2C9 = Cytochrome P450 2C9 (Homo sapiens, UniProt P11712); assay: Inhibition of CYP2C9; format: ADME
Cytochrome P450 2D6 = Cytochrome P450 2D6 (Homo sapiens, UniProt P10635); assay: Inhibition of CYP2D6; format: ADME
Mus musculus [17] = assay: Antidiabetic activity in human glucagon receptor transgenic mouse assessed as inhibition of glucagon-induced glucose excursion at 3 mg/kg, po administered 60 mins after glucagon challenge by glucometry; format: functional, organism-based; parameters: dose 3 mg/kg; details: in the assay text read “60 mins before glucagon challenge” for “60 mins after glucagon challenge”
How it was run: (§2)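 Oral dosing to mice expressing human glucagon receptor, followed 60 min later by IP glucagon injection. Read-out was the glucagon-induced blood glucose excursion.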

Mus musculus [18] = assay: Antidiabetic activity in human glucagon receptor transgenic mouse assessed as inhibition of glucagon-induced glucose excursion at 10 mg/kg, po administered 60 mins after glucagon challenge by glucometry; format: functional, organism-based; parameters: dose 10 mg/kg; details: in the assay text read “60 mins before glucagon challenge” for “60 mins after glucagon challenge”; how it was run: as §2
Mus musculus [19] = assay: Antidiabetic activity in human glucagon receptor transgenic mouse assessed as inhibition of glucagon-induced glucose excursion at 30 mg/kg, po administered 60 mins after glucagon challenge by glucometry; format: functional, organism-based; parameters: dose 30 mg/kg; details: in the assay text read “60 mins before glucagon challenge” for “60 mins after glucagon challenge”; how it was run: as §2
Mus musculus [20] = assay: Antidiabetic activity in human glucagon receptor transgenic ob/ob mouse hyperglycemic model assessed as reduction in ambient glucose level at 1 mg/kg, po over 6 hrs period; format: functional, organism-based; parameters: dose 1 mg/kg
How it was run: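 Model was transgenic ob/ob/hGCGR diabetic mice. Ambient glucose was followed over 6 h after a single oral dose.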

[21] = Chemical stability of the compound in 1:1 mixtures of dioxane and buffered solutions at pH 2 to pH 10 assessed as racemization at 40 degree celsius after 24 hrs by chiral HPLC analysis; format: physicochemical; details: buffer, pH 2, 24 h
Liver microsomes [22] = assay: Stability of the compound in human liver microsomes assessed as racemization at 10 uM after 60 mins by chiral HPLC analysis; format: ADME, Microsome; details: 1 h
Liver microsomes [23] = assay: Protein binding in human liver microsomes at 10 uM after 60 mins; format: ADME, Microsome; details: 1 h
How it was run: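 Tritium-labelled analog incubated with human and rat liver microsomes for 60 min at 37 °C, then irreversible protein binding measured.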

Rattus norvegicus [24] = assay: Stability of the compound in bile duct cannulated rat assessed as racemization at 2 mg/kg, iv by chiral HPLC analysis; format: ADME, organism-based; parameters: dose 2 mg/kg, route intravenous; details: in vivo
How it was run: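 Radiolabelled compound given IV at 2 mg/kg to bile-duct-cannulated rats. Excreted parent compound analysed by chiral HPLC for racemization.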

Plasma = assay: Protein binding in Sprague-Dawley rat plasma at 20 mg/kg, po after 2 to 24 hrs; format: ADME, organism-based; parameters: dose 20 mg/kg, route oral; details: in vivo
How it was run: (§3)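 Radiolabelled analog given orally at 20 mg/kg to Sprague-Dawley rats. Irreversible binding to plasma and liver proteins measured at 2, 6 and 24 h post dose.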

Liver = assay: Protein binding in Sprague-Dawley rat liver at 20 mg/kg, po after 2 to 24 hrs; format: ADME, organism-based; parameters: dose 20 mg/kg, route oral; details: in vivo; how it was run: as §3
Rattus norvegicus [25] = assay: Toxicity in rat assessed as tolerability at 100 mg/kg/day after 8 days; format: organism-based; details: in vivo, 192 h

T1 sequence (P47871 whole entry): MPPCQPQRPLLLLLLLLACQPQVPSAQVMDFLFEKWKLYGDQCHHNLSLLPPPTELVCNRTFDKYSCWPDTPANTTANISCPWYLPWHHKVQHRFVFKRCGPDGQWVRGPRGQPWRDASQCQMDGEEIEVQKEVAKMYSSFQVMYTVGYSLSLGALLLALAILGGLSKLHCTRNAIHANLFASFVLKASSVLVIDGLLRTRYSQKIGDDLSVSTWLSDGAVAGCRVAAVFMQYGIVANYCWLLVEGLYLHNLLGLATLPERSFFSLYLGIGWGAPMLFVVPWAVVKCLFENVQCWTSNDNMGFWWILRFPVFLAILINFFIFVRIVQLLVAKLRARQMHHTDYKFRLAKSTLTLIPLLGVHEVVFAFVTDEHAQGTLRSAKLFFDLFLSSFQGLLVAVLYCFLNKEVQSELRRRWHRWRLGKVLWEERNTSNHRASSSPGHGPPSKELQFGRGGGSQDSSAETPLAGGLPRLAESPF
Sequence of Cytochrome P450 2C9 (P11712 whole entry): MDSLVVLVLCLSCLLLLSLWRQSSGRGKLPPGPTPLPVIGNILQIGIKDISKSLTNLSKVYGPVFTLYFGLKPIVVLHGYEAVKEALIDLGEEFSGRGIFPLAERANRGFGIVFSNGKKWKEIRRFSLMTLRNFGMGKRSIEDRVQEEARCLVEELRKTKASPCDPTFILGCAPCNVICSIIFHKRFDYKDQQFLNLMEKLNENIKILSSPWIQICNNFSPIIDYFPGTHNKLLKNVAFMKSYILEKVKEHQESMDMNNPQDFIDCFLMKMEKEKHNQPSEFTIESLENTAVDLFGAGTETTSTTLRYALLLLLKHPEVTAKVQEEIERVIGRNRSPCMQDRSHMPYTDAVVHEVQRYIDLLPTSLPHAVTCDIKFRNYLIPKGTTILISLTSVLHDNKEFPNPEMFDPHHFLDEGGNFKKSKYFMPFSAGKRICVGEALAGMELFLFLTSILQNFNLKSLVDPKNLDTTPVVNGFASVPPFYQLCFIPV
Sequence of Cytochrome P450 2D6 (P10635 whole entry): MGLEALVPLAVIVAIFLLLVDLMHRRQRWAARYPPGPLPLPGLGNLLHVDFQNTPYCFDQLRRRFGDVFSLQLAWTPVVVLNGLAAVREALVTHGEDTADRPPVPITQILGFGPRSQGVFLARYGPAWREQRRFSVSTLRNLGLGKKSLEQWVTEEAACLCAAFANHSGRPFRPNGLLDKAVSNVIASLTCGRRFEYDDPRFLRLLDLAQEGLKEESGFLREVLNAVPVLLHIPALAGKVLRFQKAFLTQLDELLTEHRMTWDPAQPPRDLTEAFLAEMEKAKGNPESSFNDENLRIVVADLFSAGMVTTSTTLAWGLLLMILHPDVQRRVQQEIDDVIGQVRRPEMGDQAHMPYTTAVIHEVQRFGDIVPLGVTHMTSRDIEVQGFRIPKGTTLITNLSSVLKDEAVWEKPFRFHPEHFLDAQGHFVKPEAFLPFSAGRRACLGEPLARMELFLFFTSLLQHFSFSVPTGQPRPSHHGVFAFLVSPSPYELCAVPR
Sequence of Glucagon-like peptide 1 receptor (P43220 whole entry): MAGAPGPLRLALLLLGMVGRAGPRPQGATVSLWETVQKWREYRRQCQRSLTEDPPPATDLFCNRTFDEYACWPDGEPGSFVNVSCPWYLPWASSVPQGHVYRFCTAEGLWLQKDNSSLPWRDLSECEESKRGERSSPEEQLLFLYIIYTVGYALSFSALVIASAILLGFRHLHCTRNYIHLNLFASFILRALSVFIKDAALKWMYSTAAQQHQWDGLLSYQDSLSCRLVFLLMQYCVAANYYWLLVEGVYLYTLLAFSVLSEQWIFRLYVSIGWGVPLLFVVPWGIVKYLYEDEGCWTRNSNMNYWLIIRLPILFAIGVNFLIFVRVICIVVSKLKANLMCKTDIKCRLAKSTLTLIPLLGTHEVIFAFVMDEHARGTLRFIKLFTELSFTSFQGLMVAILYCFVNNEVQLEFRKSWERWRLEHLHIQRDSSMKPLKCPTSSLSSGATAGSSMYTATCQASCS
Sequence of Cytochrome P450 3A4 (P08684 whole entry): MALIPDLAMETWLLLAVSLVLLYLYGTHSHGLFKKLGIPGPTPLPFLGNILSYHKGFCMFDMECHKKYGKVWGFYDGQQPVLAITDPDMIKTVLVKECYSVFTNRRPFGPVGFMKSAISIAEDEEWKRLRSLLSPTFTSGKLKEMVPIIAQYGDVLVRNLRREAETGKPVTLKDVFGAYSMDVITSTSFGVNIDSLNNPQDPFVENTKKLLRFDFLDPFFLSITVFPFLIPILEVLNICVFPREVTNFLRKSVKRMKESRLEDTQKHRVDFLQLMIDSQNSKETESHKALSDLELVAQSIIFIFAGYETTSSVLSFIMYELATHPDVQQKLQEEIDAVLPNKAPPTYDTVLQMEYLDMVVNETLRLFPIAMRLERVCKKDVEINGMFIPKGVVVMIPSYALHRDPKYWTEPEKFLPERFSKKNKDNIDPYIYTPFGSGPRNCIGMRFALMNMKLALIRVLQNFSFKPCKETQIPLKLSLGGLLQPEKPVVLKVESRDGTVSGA

## CCCC(Cc1ccc(C(=O)NCCC(=O)O)cc1)C(=O)c1cc2cc(Cl)ccc2n1-c1cc(Cl)cc(Cl)c1 (single isomer, unassigned)
Glucagon receptor [1]
  IC50: 110 nM

## CCCCC[C@@H](Cc1ccc(C(=O)NCCC(=O)O)cc1)C(=O)c1cc2cc(Cl)ccc2n1-c1cccc(C(F)(F)F)c1
Glucagon receptor [1]
  IC50: 10 nM
Glucagon receptor [2]
  IC50: 12 nM
[3]
  clearance: 6.8 mL/min/kg
[4]
  Vd: 0.98 L/kg
[5]
  half-life: 1.9 h
Rattus norvegicus [6]
  AUC/dose: 1.46 µM·h
Rattus norvegicus [7]
  Cmax/dose: 330 nM
[8]
  bioavailability: 33%
[9]
  clearance: 3.8 mL/min/kg
[10]
  Vd: 0.32 L/kg
[11]
  half-life: 2.7 h
Canis familiaris [12]
  AUC/dose: 4.2 µM·h
Canis familiaris [13]
  Cmax/dose: 840 nM
[14]
  bioavailability: 60%
[15]
  IC50: > 10000 nM
[16]
  IC50: 1400 nM
Cytochrome P450 3A4
  IC50: > 11000 nM
Cytochrome P450 2C9
  IC50: > 11000 nM
Cytochrome P450 2D6
  IC50: > 11000 nM
Mus musculus [17]
  Activity: Active
Mus musculus [18]
  Activity: Active
Mus musculus [19]
  Activity: Active
Mus musculus [20]
  Activity: Active
[21]
  Stability: Stable
Liver microsomes [22]
  Stability: Stable
Liver microsomes [23]
  PB: Not Active
Rattus norvegicus [24]
  Stability: Stable
Plasma
  PPB: Not Active
Liver
  PB: Not Active
Rattus norvegicus [25]
  Activity: Non-toxic

## CCCCC[C@@H](Cc1ccc(C(=O)NCCC(=O)O)cc1)C(=O)c1cc2cc(C(F)(F)F)ccc2n1-c1cccc(C(F)(F)F)c1
Glucagon receptor [1]
  IC50: 16 nM
Glucagon receptor [2]
  IC50: 44 nM

## CCCC(Cc1ccc(C(=O)NCCC(=O)O)cc1)C(=O)c1cc2cc(Cl)ccc2n1-c1ccc(OC(F)(F)F)cc1 (single isomer, unassigned)
Glucagon receptor [1]
  IC50: 28 nM
Glucagon receptor [2]
  IC50: 45 nM

## CCCC(Cc1ccc(C(=O)NCCC(=O)O)cc1)C(=O)c1cc2cc(Cl)ccc2n1-c1cnc2ccccc2c1 (single isomer, unassigned)
Glucagon receptor [1]
  IC50: 58 nM
Glucagon receptor [2]
  IC50: 718 nM

## CCC[C@@H](Cc1ccc(C(=O)NCCC(=O)O)cc1)C(=O)c1cc2cc(Cl)ccc2n1-c1cccc(C(F)(F)F)n1
Glucagon receptor [1]
  IC50: 9.2 nM
Glucagon receptor [2]
  IC50: 34 nM
[3]
  clearance: 24 mL/min/kg
[4]
  Vd: 0.9 L/kg
[5]
  half-life: 1.1 h
Rattus norvegicus [6]
  AUC/dose: 0.15 µM·h
Rattus norvegicus [7]
  Cmax/dose: 70 nM
[8]
  bioavailability: 9.1%

## CCCCC[C@@H](Cc1ccc(C(=O)NCCC(=O)O)cc1)C(=O)c1cc2cc(F)ccc2n1-c1cccc(C(F)(F)F)c1
Glucagon receptor [1]
  IC50: 10 nM
Glucagon receptor [2]
  IC50: 20 nM

— ChEMBL document CHEMBL1921704, “Discovery of N-aryl-2-acylindole human glucagon receptor antagonists” (Bioorg Med Chem Lett, 2011)
